Source: ChEMBL document CHEMBL1137728, “Synthesis of novel thiazolone-based compounds containing pyrazoline moiety and evaluation of their anticancer activity” (2009)

Key:
Assay type in all cases: functional
[1] = Anticancer activity against human NCI60 cells assessed as cell growth at 10 uM after 48 hrs by SRB assay; conditions: NCI60, 48 h, read-out: Activity
How it was run: (§1)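 US NCI one-dose screen across about 60 human tumour cell lines. A single concentration of 10^-5 M was applied with 48 h continuous exposure. The end point was sulforhodamine B protein staining, read spectrophotometrically. Results are given as percent growth of treated cells relative to untreated controls.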

[2] = tested on: HL-60(TB); experiment: Anticancer activity against human HL-60(TB) cells assessed as cell growth at 10 uM after 48 hrs by SRB assay; conditions: HL-60, 48 h, read-out: Activity
How it was run: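 Single-dose NCI-60 screen: 10^-5 M added to culture, 48 h incubation; endpoint by sulforhodamine B protein staining read spectrophotometrically; reported as percent growth of treated cells versus untreated control cells.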

[3] = tested on: CCRF-CEM; experiment: Anticancer activity against human CCRF-CEM cells assessed as cell growth at 10 uM after 48 hrs by SRB assay; conditions: read-out: Activity; how it was run: as §1
[4] = tested on: NCI/ADR-RES; experiment: Growth inhibition of human NCI/ADR-RES cells after 48 hrs by SRB assay
How it was run: (§2)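 NCI five-dose screen across about 60 human tumour cell lines, at 10-fold dilutions from 10^-4 to 10^-8 M with 48 h continuous exposure, read by SRB. Percent growth used time-zero, untreated control and treated absorbances. GI50 was the concentration giving 50% lower net protein increase than controls. Values beyond the tested range were reported as more or less than the maximum or minimum concentration.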

[5] = tested on: SN12C; experiment: Growth inhibition of human SN12C cells after 48 hrs by SRB assay; how it was run: as §2
[6] = tested on: KM12; experiment: Growth inhibition of human KM12 cells after 48 hrs by SRB assay; conditions: KM12, 48 h; how it was run: as §2
[7] = Growth inhibition of human […] cells after 48 hrs by SRB assay; how it was run: as §2
[8] = tested on: UACC-62; experiment: Growth inhibition of human UACC62 cells after 48 hrs by SRB assay; conditions: UACC-62, 48 h; how it was run: as §2
[9] = tested on: HCT-15; experiment: Growth inhibition of human HCT15 cells after 48 hrs by SRB assay; conditions: HCT-15, 48 h; how it was run: as §2
[10] = tested on: 786-0; experiment: Growth inhibition of human 786-0 cells after 48 hrs by SRB assay; conditions: 786-0, 48 h; how it was run: as §2
[11] = tested on: HOP-92; experiment: Growth inhibition of human HOP92 cells after 48 hrs by SRB assay; conditions: HOP-92, 48 h; how it was run: as §2
[12] = tested on: U-251; experiment: Growth inhibition of human U251 cells after 48 hrs by SRB assay; conditions: U-251, 48 h; how it was run: as §2
[13] = tested on: HOP-62; experiment: Growth inhibition of human HOP62 cells after 48 hrs by SRB assay; conditions: HOP-62, 48 h; how it was run: as §2
[14] = tested on: CCRF-CEM; experiment: Growth inhibition of human CCRF-CEM cells after 48 hrs by SRB assay; how it was run: as §2
[15] = tested on: IGROV-1; experiment: Growth inhibition of human IGROV1 cells after 48 hrs by SRB assay; conditions: IGROV-1, 48 h; how it was run: as §2
[16] = tested on: SR; experiment: Anticancer activity against human SR cells assessed as cell growth at 10 uM after 48 hrs by SRB assay; conditions: read-out: Activity; how it was run: as §1

## O=C1N=C(N2N=C(c3ccccc3)CC2c2ccccc2O)S/C1=C\c1cccc(Br)c1 (centres undefined)
[1]
  growth at 10 µM: 88.6%
[2]
  growth at 10 µM: -54%

## O=C1N=C(N2N=C(c3ccccc3)CC2c2ccccc2O)S/C1=C\c1ccc(Cl)cc1 (centres undefined)
[1]
  growth at 10 µM: 98.3%
[3]
  growth at 10 µM: -25%

## O=C1N=C(N2N=C(c3ccccc3)CC2c2ccccc2O)/C(=C/c2ccccc2)S1 (centres undefined)
[4]
  GI50: 1820 nM
[5]
  GI50: 1700 nM
[5]; read-out: pTGI (converted)
  TGI: 3.09 µM
[6]
  GI50: 1620 nM
[6]; read-out: pTGI (converted)
  TGI: 4.47 µM
[7]
  GI50: 1550 nM
[7]; read-out: pTGI (converted)
  TGI: 3.24 µM
[8]
  GI50: 1620 nM
[8]; read-out: pTGI (converted)
  TGI: 2950 nM
[9]
  GI50: 1510 nM
[9]; read-out: pTGI (converted)
  TGI: 2950 nM
[10]
  GI50: 1820 nM
[10]; read-out: pTGI (converted)
  TGI: 3.89 µM
[11]
  GI50: 1550 nM
[11]; read-out: pTGI (converted)
  TGI: 4.47 µM
[12]
  GI50: 1550 nM
[12]; read-out: pTGI (converted)
  TGI: 2880 nM
[13]
  GI50: 1620 nM
[13]; read-out: pTGI (converted)
  TGI: 3.47 µM
[14]
  GI50: 1910 nM
[14]; read-out: pTGI (converted)
  TGI: 4.57 µM
[15]
  GI50: 2000 nM
[15]; read-out: pTGI (converted)
  TGI: 4.47 µM

## O=C1N=C(N2N=C(c3ccccc3)CC2c2ccccc2O)S/C1=C\c1ccccc1Cl (centres undefined)
[16]
  growth at 10 µM: 45.6%
[1]
  growth at 10 µM: 102%
